Assay results: ChEMBL document CHEMBL5390247, “Aryl azoles based scaffolds for disrupting tumor microenvironment” (Bioorg Med Chem, 2023)
pIC50: −log10 of the molar value. Activity calls are given as the source filed them. The calls are words filed in the database; no cut-off is given here.

Columns and labels:
[1] = Toxicity against interferon gamma-stimulated human THP-1 monocyte cells co-cultured with human HT-29 cells assessed as reduction in cell viability at 100 uM incubated for 48 hrs by flow cytometry analysis; format: cell-based; details: thp-1, 48 h
In short: (§1)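 HT-29 cells at 10^5/well seeded and grown 24 h. Medium then replaced with medium containing IFN-γ (10 ng/ml), 5 × 10^5 THP-1 cells/well and compound at 100 µM; DMSO used as control. After 48 h, THP-1 cells collected from supernatant and cancer cells by trypsinisation. Both fixed in 4% paraformaldehyde and counted by flow cytometry relative to control.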

[2] = system: HT-29; test: Antiproliferative activity against human HT-29 cells assessed as relative PD-L1 protein expression in membrane at 100 uM incubated for 48 hrs by flow cytometry analysis relative to control; format: functional
[3] = system: HT-29; test: Antiproliferative activity against human HT-29 cells assessed as relative PD-L1 protein expression in whole cell at 100 uM incubated for 48 hrs by flow cytometry analysis relative to control; format: functional
[4] = system: HT-29; test: Antiproliferative activity against human HT-29 cells assessed as relative c-Myc protein expression at 100 uM incubated for 48 hrs by flow cytometry analysis relative to control; format: functional
[5] = system: HT-29; test: Antiproliferative activity against human HT-29 cells assessed as relative VEGFR-2 protein expression in membrane at 100 uM incubated for 48 hrs by flow cytometry analysis relative to control; format: functional
[6] = system: HT-29; test: Antiproliferative activity against human HT-29 cells assessed as relative VEGFR-2 protein expression in whole cell at 100 uM incubated for 48 hrs by flow cytometry analysis relative to control; format: functional
[7] = system: HT-29; test: Immunomodulatory activity in human HT-29 cells co-cultured with interferon gamma-stimulated THP-1 cells assessed as cell viability at 100 uM incubated for 48 hrs by flow cytometry analysis relative to control; format: functional; details: read-out: Activity; in short: as §1
[8] = system: HT-29; test: Immunomodulatory activity in human HT-29 cells co-cultured with interferon gamma-stimulated THP-1 cells assessed as inhibition of cell growth at 100 uM incubated for 48 hrs by flow cytometry analysis relative to control; format: functional; in short: as §1
[9] = system: HT-29; test: Immunomodulatory activity in human HT-29 cells co-cultured with interferon gamma-stimulated THP-1 cells assessed as relative CD-47 protein expression in membrane at 100 uM incubated for 48 hrs by flow cytometry analysis relative to control; format: functional
[10] = system: HT-29; test: Immunomodulatory activity in human HT-29 cells co-cultured with interferon gamma-stimulated THP-1 cells assessed as relative PD-L1 protein expression in membrane at 100 uM incubated for 48 hrs by flow cytometry analysis relative to control; format: functional
[11] = system: HT-29; test: Immunomodulatory activity in human HT-29 cells co-cultured with interferon gamma-stimulated THP-1 cells assessed as inhibition of CD-47 protein expression at 100 uM incubated for 48 hrs by flow cytometry analysis relative to control; format: functional
[12] = system: HT-29; test: Antiproliferative activity against human HT-29 cells assessed as reduction in cell viability incubated for 48 hrs by MTT assay; format: functional, cell-based; details: HT-29, 48 h
In short: (§2)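 MTT dye-reduction assay. Cells at 5 × 10^3/well in DMEM with 10% FBS, treated with serial dilutions of compound (DMSO stocks) for 2 days at 37 °C, 5% CO2. MTT added for a further 3 h, formazan dissolved in DMSO, absorbance read at 550 nm. Viability expressed as % of untreated cells; IC50 determined graphically from three independent experiments.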

[13] = system: A549; test: Antiproliferative activity against human A549 cells assessed as reduction in cell viability incubated for 48 hrs by MTT assay; format: functional, cell-based; details: A549, 48 h; in short: as §2
[14] = system: MCF7; test: Antiproliferative activity against human MCF7 cells assessed as reduction in cell viability incubated for 48 hrs by MTT assay; format: functional, cell-based; details: MCF7, 48 h; in short: as §2
[15] = Cytotoxicity against HEK293 cells assessed as reduction in cell viability incubated for 48 hrs by MTT assay; format: toxicity, cell-based; details: human; in short: as §2
[16] = system: HT-29; test: Antiproliferative activity against human HT-29 cells assessed as reduction in IL-6 secretion at 100 uM incubated for 48 hrs by ELISA assay; format: functional, cell-based
In short: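 HT-29 monocultures at 10^5 cells/well treated 48 h with compound at 100 µM in 500 µL growth medium. Media collected and secreted IL-6 measured with a human IL-6 ELISA kit.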

[17] = system: HT-29; test: Immunomodulatory activity in human HT-29 cells co-cultured with interferon gamma-stimulated THP-1 cells assessed as IL-6 level at 100 uM incubated for 48 hrs by ELISA analysis (reference value: 192 +/- 16 pg/ml); format: functional
In short: (§3)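 HT-29 cells co-cultured with IFN-γ (10 ng/ml)-stimulated THP-1 cells and treated 48 h with compound at 100 µM. Culture media collected and IL-6 measured by human IL-6 ELISA, in pg/mL and as % of control. Mean of three experiments.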

[18] = system: HT-29; test: Immunomodulatory activity in human HT-29 cells co-cultured with interferon gamma-stimulated THP-1 cells assessed as relative IL-6 level at 100 uM incubated for 48 hrs by ELISA analysis relative to control; format: functional; in short: as §3
[19] = system: HMEC-1; test: Antiangiogenic activity in HMEC-1 cells assessed as inhibition of endothelial microtubes formation at 100 uM incubated for 24 hrs by matrigel based imaging analysis; format: functional, cell-based; details: Homo sapiens
In short: (§4)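 HMEC-1 cells at 2 × 10^4 cells/well seeded on Matrigel (10 mg/mL, gelled 30 min at 37 °C) in EGM-2MV medium with SingleQuots, allowed to attach 30 min at 37 °C. Compounds then added in medium; after 24 h at 37 °C, microtube formation/destruction evaluated from pictures.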

[20] = system: HMEC-1; test: Antiangiogenic activity in HMEC-1 cells assessed as inhibition of endothelial microtubes formation at <75 uM incubated for 24 hrs by matrigel based imaging analysis; format: functional, cell-based; details: Homo sapiens; in short: as §4
[21] = system: HEK293; test: Anti-vasculogenic activity against HEK293 cells assessed as disruption of tube-like structures at 100 uM incubated for 24 hrs by Matrigel based imaging analysis; format: functional, cell-based; details: Homo sapiens
In short: (§5)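 HEK-293 cells seeded at 5 × 10^4 cells/well on Matrigel (pre-incubated with medium 24 h at 37 °C), grown 24 h at 37 °C until tube-like structures form; compounds then added in medium and incubated a further 24 h at 37 °C. Disruption of preformed tube-like structures assessed by imaging.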

[22] = system: HEK293; test: Anti-vasculogenic activity against HEK293 cells assessed as disruption of tube-like structures at <75 uM incubated for 24 hrs by Matrigel based imaging analysis; format: functional, cell-based; details: Homo sapiens; in short: as §5
[23] = system: HT-29; test: Immunomodulatory activity in human HT-29 cells co-cultured with interferon gamma-stimulated THP-1 cells assessed as reduction in IL-6 level at 100 uM incubated for 48 hrs by ELISA analysis relative to control; format: functional; parameters: scale not given: the % may be the effect or the level left; in short: as §3
[24] = system: HT-29; test: Immunomodulatory activity in human HT-29 cells co-cultured with interferon gamma-stimulated THP-1 cells assessed as reduction in number of cells at 100 uM incubated for 48 hrs; format: functional, cell-based; in short: as §1
[25] = system: HT-29; test: Immunomodulatory activity in human HT-29 cells co-cultured with interferon gamma-stimulated THP-1 cells assessed as induction of morphological changes by measuring cell shrinkage at 100 uM incubated for 48 hrs; format: functional, cell-based
In short: (§6)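 HT-29 cells co-cultured with IFN-γ-stimulated THP-1 cells and treated 48 h with compounds at 100 µM, with DMSO as control. Cell shrinkage and rounded morphology assessed by microscopy images.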

[26] = system: HT-29; test: Immunomodulatory activity in human HT-29 cells co-cultured with interferon gamma-stimulated THP-1 cells assessed as induction of morphological changes by measuring rounded cell morphology at 100 uM incubated for 48 hrs; format: functional, cell-based; in short: as §6

Row | pIC50 [12] | pIC50 [13] | pIC50 [14] | Structure (SMILES) | Activity [1] | Activity [2] [%] | Activity [3] [%] | Activity [4] [%] | Activity [5] [%] | Activity [6] [%] | viability at 100 µM [7] [%] | inhibition at 100 µM [8] [%] | Activity [9] [%] | Activity [10] [%] | IC50 at 48 h [15] [µM] | Activity [16] | Activity [17] [pg/mL] | Activity [18] [%] | Activity [19] | Activity [20] | Activity [21] | further results
1 |  |  |  | Cc1cccc(Cn2nnc(-c3cccc(N)c3)n2)c1 | Non-Toxic | >100 | 81 | >100 | >100 | >100 | 15 | > 70 | 69 | 99 |  |  |  |  |  |  |  | inhibition at 100 µM [11]: > 30%
2 | 4.09 | < 4.00 | < 4.00 | O=[N+]([O-])c1cccc(-c2nnn(Cc3ccccc3Cl)n2)c1 | Non-Toxic | 98 | 89 | 86 | 97 | 53 | 44 |  | 87 | 108 | > 100 |  |  |  |  |  |  | 
3 |  |  |  | Nc1cccc(-c2nnn(Cc3ccccc3Cl)n2)c1 | Non-Toxic | 95 | >100 | >100 | 96 | 92 | 61 |  | 86 | 93 |  | inactive | 6 | 3 | Active | inactive | Active | Activity [22]: inactive; Activity [23]: >95%
4 |  |  |  | Cc1ccc(Cn2nnc(-c3cccc(N)c3)n2)cc1 | Non-Toxic |  |  |  |  |  | 28 | > 70 | 67 | 90 |  |  |  |  |  |  |  | inhibition at 100 µM [11]: > 30%
5 |  |  |  | Nc1cccc(-c2cn(Cc3ccc(Cl)cc3)nn2)c1 | Non-Toxic |  |  |  |  |  | 5 | > 90 | 91 | 140 |  | inactive | 189 | 98 | Active | inactive | Active | Activity [24]: Active; Activity [25]: Active; Activity [22]: inactive; Activity [26]: Active
6 | 4.09 | < 4.00 | 4.06 | Nc1cccc(-c2nnn(Cc3cccc(Cl)c3)n2)c1 | Non-Toxic | >100 | 97 | 76 | 97 | 99 | 48 |  | 95 | 94 | > 100 | inactive | 6 | 3 | Active | inactive | Active | Activity [22]: inactive; Activity [23]: >95%
7 |  |  |  | Nc1cccc(-c2cn(Cc3ccc(Br)cc3)nn2)c1 | Non-Toxic |  |  |  |  |  | 8 | > 90 | 92 | 154 |  | inactive | 183 | 95 | Active | inactive | Active | Activity [24]: Active; Activity [25]: Active; Activity [22]: inactive; Activity [26]: Active
8 | < 4.00 | < 4.00 | 4.08 | O=[N+]([O-])c1cccc(-c2nnn(Cc3ccc(Cl)cc3)n2)c1 | Non-Toxic | 93 | 87 | 90 | 95 | 45 | 93 |  | 88 | 93 | > 100 |  |  |  |  |  |  | 
9 | 4.14 | < 4.00 | < 4.00 | Nc1cccc(-c2nnn(Cc3ccc(Cl)cc3)n2)c1 | Non-Toxic | >100 | 99 | 80 | >100 | 96 | 22 | > 70 | 93 | 114 | 91 | inactive | 11 | 6 | Active | inactive | Active | Activity [22]: inactive; Activity [23]: 94%
10 |  |  |  | COc1ccc(Cn2nnc(-c3cccc(N)c3)n2)cc1 | Non-Toxic | >100 | 99 | 75 | >100 | 75 | 45 |  | 58 | 100 |  |  |  |  |  |  |  | Activity [24]: Active; Activity [25]: Active; Activity [26]: Active; inhibition at 100 µM [11]: > 30%
11 | < 4.00 | 4.41 | < 4.00 | O=[N+]([O-])c1cccc(-c2nnn(Cc3ccc(Br)cc3)n2)c1 | Non-Toxic | >100 | 93 | 72 | 96 | 71 | 52 |  | 87 | 93 | > 100 |  |  |  |  |  |  | 
